IC50 data for 18 compounds are collected here from PMC3049929 (Journal of medicinal chemistry, 2008).

Structures are written as SMILES. A value given as a limit tells only on which side of the number the result lay.

The subject of assay [1] is P. falciparum 3D7 (chloroquine-sensitive). Format: cell-based. Particulars: Plasmodium falciparum, 3D7, Erythrocyte, 48 h, read-out: ED50 (nM) 3D7. The method, boiled down: (§1)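 Parasites cultured in type A+ human erythrocytes (2% hematocrit) in RPMI-1640 with 20% heat-inactivated type A+ human plasma, under 5% CO2/5% O2/90% N2. Test compound in DMSO added to culture at 0.5% parasitemia and 0.5% hematocrit. Incubated 37 °C for 48 h, then [8-3H]hypoxanthine (0.3 µCi) added for a further 24 h. Cells harvested to filter mats and counted by β-scintillation. Uninfected-erythrocyte background subtracted; DMSO-only wells taken as 100% growth. ED50 from linear regression of incorporation vs concentration.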

Assay [2] deals with P. falciparum K1 (chloroquine-resistant, pyrimethamine-resistant). Format: cell-based. Particulars: Plasmodium falciparum, K1, Erythrocyte, 48 h, read-out: ED50 (nM) K1. The method, boiled down:
as §1

On to `Cn1cnc(S(=O)(=O)N(Cc2ccccc2)[C@@H]2CCC[C@@H]2N(Cc2cncn2C)c2ccc(C#N)cc2)c1` (racemic) [6a, (±)-[N-Benzyl-N-{cis-2-[(4-cyanophenyl)(3-methyl-3H-imidazol-4-ylmethyl)amino]cyclopentyl}]-1-methyl-1H-imidazole-4-sulfonamide], for which the IC50 in assay [1] was over 5000 nM; in assay [2] it was 2400 nM.

With `Cc1ccccc1CN([C@@H]1CCC[C@@H]1N(Cc1cncn1C)c1ccc(C#N)cc1)S(=O)(=O)c1cn(C)cn1` (racemic) [6b, (±)-[N-(2-Methylbenzyl)-N-{cis-2-[(4-cyanophenyl)(3-methyl-3H-imidazol-4-ylmethyl)amino]cyclopentyl}]-1-methyl-1H-imidazole-4-sulfonamide], the IC50 in assay [1] and in assay [2] was 2800 nM throughout.

`Cn1cnc(S(=O)(=O)N(Cc2ccsc2)[C@@H]2CCC[C@@H]2N(Cc2cncn2C)c2ccc(C#N)cc2)c1` (racemic) [6c, (±)-[N-(Thiophen-3-ylmethyl)-N-{cis-2-[(4-cyanophenyl)(3-methyl-3H-imidazol-4-ylmethyl)amino]cyclopentyl}]-1-methyl-1H-imidazole-4-sulfonamide]: the IC50 in assay [1] was over 5000 nM; in assay [2], 4200 nM.

Consider `Cn1cnc(S(=O)(=O)N(CC2CCN(c3ncccn3)CC2)[C@@H]2CCC[C@@H]2N(Cc2cncn2C)c2ccc(C#N)cc2)c1` (racemic) [6e, (±)-[N-{N-(2-Pyrimidinyl)-piperidin-4-ylmethyl}-N-{cis-2-[(4-cyanophenyl)(3-methyl-3H-imidazol-4-ylmethyl)amino]cyclopentyl}]-1-methyl-1H-imidazole-4-sulfonamide], for which the values for the IC50 in assay [1] and in assay [2] were 3000 nM and 2500 nM, respectively.

On to `Cn1cnc(S(=O)(=O)N(Cc2ccccc2)[C@H]2CCC[C@@H]2N(Cc2cncn2C)c2ccc(C#N)cc2)c1` (racemic) [7a, (±)-[N-Benzyl-N-{trans-2-[(4-cyanophenyl)(3-methyl-3H-imidazol-4-ylmethyl)amino]cyclopentyl}]-1-methyl-1H-imidazole-4-sulfonamide], for which the IC50 in assay [1] worked out at 3100 nM.

For `Cc1ccccc1CN([C@H]1CCC[C@@H]1N(Cc1cncn1C)c1ccc(C#N)cc1)S(=O)(=O)c1cn(C)cn1` (racemic) [7b, (±)-[N-(2-Methylbenzyl)-N-{trans-2-[(4-cyanophenyl)(3-methyl-3H-imidazol-4-ylmethyl)amino]cyclopentyl}]-1-methyl-1H-imidazole-4-sulfonamide], the IC50 in assay [1] was found to be 3000 nM; in assay [2], 3200 nM.

As for `Cn1cnc(S(=O)(=O)N(Cc2ccsc2)[C@H]2CCC[C@@H]2N(Cc2cncn2C)c2ccc(C#N)cc2)c1` (racemic) [7c, (±)-[N-(Thiophen-3-ylmethyl)-N-{trans-2-[(4-cyanophenyl)(3-methyl-3H-imidazol-4-ylmethyl)amino]cyclopentyl}]-1-methyl-1H-imidazole-4-sulfonamide], the IC50 in assay [1] and in assay [2] was 2700 nM each time.

For `Cn1cnc(S(=O)(=O)N(CC2CCN(c3ncccn3)CC2)[C@H]2CCC[C@@H]2N(Cc2cncn2C)c2ccc(C#N)cc2)c1` (racemic) [7e, (±)-[N-{N-(2-Pyrimidinyl)-piperidin-4-ylmethyl}-N-{trans-2-[(4-cyanophenyl)(3-methyl-3H-imidazol-4-ylmethyl)amino]cyclopentyl}]-1-methyl-1H-imidazole-4-sulfonamide], the IC50 turned out to be 2600 nM in assay [1] and 750 nM in assay [2].

As for `Cn1cnc(S(=O)(=O)N(Cc2ccccc2)[C@H]2CC[C@@H](N(Cc3cncn3C)c3ccc(C#N)cc3)C2)c1` (racemic) [8a, (±)-[N-Benzyl-N-{cis-3-[(4-cyanophenyl)(3-methyl-3H-imidazol-4-ylmethyl)amino]cyclopentyl}]-1-methyl-1H-imidazole-4-sulfonamide], the IC50 was determined as 700 nM in assay [1] and 800 nM in assay [2].

In the case of `Cc1ccccc1CN([C@H]1CC[C@@H](N(Cc2cncn2C)c2ccc(C#N)cc2)C1)S(=O)(=O)c1cn(C)cn1` (racemic) [8b, (±)-[N-(2-Methylbenzyl)-N-{cis-3-[(4-cyanophenyl)(3-methyl-3H-imidazol-4-ylmethyl)amino]cyclopentyl}]-1-methyl-1H-imidazole-4-sulfonamide], the IC50 turned out to be 2400 nM in assay [1] and 2600 nM in assay [2].

Take `Cn1cnc(S(=O)(=O)N(Cc2ccsc2)[C@H]2CC[C@@H](N(Cc3cncn3C)c3ccc(C#N)cc3)C2)c1` (racemic) [8c, (±)-[N-(Thiophen-3-ylmethyl)-N-{cis-3-[(4-cyanophenyl)(3-methyl-3H-imidazol-4-ylmethyl)amino]cyclopentyl}]-1-methyl-1H-imidazole-4-sulfonamide]: the IC50 came to 2400 nM in assay [1] and 2500 nM in assay [2].

Consider `Cn1cnc(S(=O)(=O)N(CC2CCN(C(=O)OC(C)(C)C)CC2)[C@H]2CC[C@@H](N(Cc3cncn3C)c3ccc(C#N)cc3)C2)c1` (racemic) [8d, (±)-[N-(N-tert-Butoxycarbonylpiperidin-4-ylmethyl)-N-{cis-3-[(4-cyanophenyl)-(3-methyl-3H-imidazol-4-ylmethyl)amino]cyclopentyl}]-1-methyl-1H-imidazole-4-sulfonamide], for which the IC50 in assay [1] was 300 nM.

Consider `Cn1cnc(S(=O)(=O)N(CC2CCN(c3ncccn3)CC2)[C@H]2CC[C@@H](N(Cc3cncn3C)c3ccc(C#N)cc3)C2)c1` (racemic) [8e, (±)-[N-{N-(2-Pyrimidinyl)-piperidin-4-ylmethyl}-N-{cis-3-[(4-cyanophenyl)(3-methyl-3H-imidazol-4-ylmethyl)amino]cyclopentyl}]-1-methyl-1H-imidazole-4-sulfonamide], for which the IC50 in assay [1] is 600 nM; in assay [2] it was 720 nM.

Turning to `Cn1cnc(S(=O)(=O)N(Cc2ccccc2)[C@@H]2CC[C@@H](N(Cc3cncn3C)c3ccc(C#N)cc3)C2)c1` (racemic) [9a, (±)-[N-Benzyl-N-{trans-3-[(4-cyanophenyl)(3-methyl-3H-imidazol-4-ylmethyl)amino]cyclopentyl}]-1-methyl-1H-imidazole-4-sulfonamide], the IC50 in assay [1] amounted to 340 nM.

Regarding `Cc1ccccc1CN([C@@H]1CC[C@@H](N(Cc2cncn2C)c2ccc(C#N)cc2)C1)S(=O)(=O)c1cn(C)cn1` (racemic) [9b, (±)-[N-(2-Methylbenzyl)-N-{trans-3-[(4-cyanophenyl)(3-methyl-3H-imidazol-4-ylmethyl)amino]cyclopentyl}]-1-methyl-1H-imidazole-4-sulfonamide], the values for the IC50 in assay [1] and in assay [2] were 2400 nM and 2200 nM, respectively.

Turning to `Cn1cnc(S(=O)(=O)N(CCCN(Cc2cncn2C)c2ccc(C#N)cc2)Cc2ccccc2)c1` [2a, [N-Benzyl-N-3-{(4-cyanophenyl)(3-methyl-3H-imidazol-4-ylmethyl)amino}propyl]-1-methyl-1H-imidazole-4-sulfonamide], in assay [1], the IC50 was 3100 nM.

On to `Cn1cnc(S(=O)(=O)N(CCCN(Cc2cncn2C)c2ccc(C#N)cc2)CC2CCN(c3ncccn3)CC2)c1` [2e, [N-{N-(2-Pyrimidinyl)-piperidin-4-ylmethyl}-N-3-{(4-cyanophenyl)(3-methyl-3H-imidazol-4-ylmethyl)amino}propyl]-1-methyl-1H-imidazole-4-sulfonamide], for which the IC50 in assay [1] stood at 1300 nM.

For `Cn1cnc(S(=O)(=O)N(Cc2ccccc2)[C@H]2CC[C@H](N(Cc3cncn3C)c3ccc(C#N)cc3)CC2)c1` [11a, (±)-[N-Benzyl-N-{trans-4-[(4-cyanophenyl)(3-methyl-3H-imidazol-4-ylmethyl)amino]cyclohexyl}]-1-methyl-1H-imidazole-4-sulfonamide], the IC50 in assay [2] was determined as 1800 nM.
